The term MIC denotes the lowest concentration found to suppress growth. Low readings indicate a more susceptible organism, high ones a less susceptible organism.

Series [1] deals with Pseudomonas aeruginosa. As to the kind of experiment: Antimicrobial activity against wild type Pseudomonas aeruginosa PAO1 incubated for 18 hrs by broth microdilution method. It is filed as functional. Conditions: PAO1, 18 h. In short, it runs like this: (§1)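 Broth microdilution per CLSI: overnight cultures set to 0.5 McFarland in saline, diluted 1:50 in Mueller-Hinton broth to a final 5 × 10^5 CFU/mL, added to 2-fold serial dilutions, incubated 18 h at 37 °C; MIC is the lowest concentration without visible turbidity, confirmed at 590 nm.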
On the technique in general: Broth dilution looks for growth in wells or tubes with falling amounts of substance.

For series [2], the system named is Pseudomonas aeruginosa. Briefly: Synergistic antibacterial activity against MDR/XDR Pseudomonas aeruginosa isolate PA259-96918 harboring GyrA T83I mutant assessed as fractional inhibitory concentration index in presence of moxifloxacin incubated for 18 hrs by broth microdilution method. It is filed as functional. In short, it runs like this: (§2)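 Checkerboard synergy assay. Antibiotic and adjuvant in twofold dilutions in Mueller-Hinton broth. Inoculum 5 × 10^5 CFU/mL from a 0.5 McFarland suspension, 18 h at 37 °C, MIC read by turbidity and confirmed at 590 nm. FIC = MIC in combination / MIC alone for each agent, FICI = sum. Interpreted as ≤0.5 synergy, 0.5–4 no interaction, >4 antagonism.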

For series [3], the system named is Enterobacter cloacae. Briefly: Synergistic antibacterial activity against Enterobacter cloacae 117029 assessed as fractional inhibitory concentration index in presence of minocycline incubated for 18 hrs by broth dilution method. Format: functional. In short, it runs like this: (§3)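 Checkerboard titration of the adjuvant against the antibiotic, run under the CLSI microdilution conditions (MHB, 5 × 10^5 CFU/mL, 18 h, 37 °C). Each agent's FIC is its MIC in combination divided by its MIC alone; FICI is the sum of the two FICs. FICI ≤0.5 was read as synergy, >0.5–4.0 as no interaction, and >4.0 as antagonism.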

For series [4], the system named is Pseudomonas aeruginosa. Briefly: Synergistic antibacterial activity against MDR/XDR Pseudomonas aeruginosa isolate PA259-96918 harboring T83I mutant assessed as fractional inhibitory concentration index in presence of rifampicin incubated for 18 hrs by broth microdilution method. It is filed as functional. In short, it runs like this: as §2
In series [5] the test system is Pseudomonas aeruginosa. As to the kind of experiment: Synergistic antibacterial activity against wild type Pseudomonas aeruginosa PAO1 assessed as fractional inhibitory concentration index in presence of rifampicin incubated for 18 hrs by broth microdilution method. It is filed as functional. In short, it runs like this:
as §2

The test system of series [6] is Klebsiella pneumoniae. As to the kind of experiment: Synergistic antibacterial activity against Klebsiella pneumoniae 116381 assessed as fractional inhibitory concentration index in presence of minocycline incubated for 18 hrs by broth dilution method. Format: functional. In short, it runs like this: as §3
Series [7] concerns Pseudomonas aeruginosa. Briefly: Synergistic antibacterial activity against MDR/XDR Pseudomonas aeruginosa isolate 101885 harboring T83I mutant assessed as fractional inhibitory concentration index in presence of minocycline incubated for 18 hrs by broth microdilution method. Format: functional. In short, it runs like this: as §2
Series [8] concerns Klebsiella pneumoniae. Briefly: Synergistic antibacterial activity against Klebsiella pneumoniae 116381 assessed as fractional inhibitory concentration index in presence of rifampicin incubated for 18 hrs by broth dilution method. Format: functional. In short, it runs like this: as §3
The subject of series [9] is Pseudomonas aeruginosa. As to the kind of experiment: Synergistic antibacterial activity against wild type Pseudomonas aeruginosa PAO1 assessed as fractional inhibitory concentration index in presence of minocycline incubated for 18 hrs by broth microdilution method. It is filed as functional. In short, it runs like this:
as §3

The next series has as its system HEK293. Briefly: Cytotoxicity against HEK293 cells at 50 uM incubated for 48 hrs by PrestoBlue dye based fluorescence assay. It is filed as cell-based. Conditions: human, hek293, 48 h.
Series [10] relates to Enterobacter cloacae. Briefly: Antimicrobial activity against Enterobacter cloacae 117029 incubated for 18 hrs by broth dilution method. Format: functional. Conditions: Enterobacter cloacae, 117029, 18 h. In short, it runs like this: (§4)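 CLSI broth microdilution. Overnight cultures were adjusted to 0.5 McFarland in saline, diluted 1:50 in Mueller-Hinton broth, and inoculated at a final 5 × 10^5 CFU/mL. Compounds were tested as 2-fold serial dilutions and incubated 18 h at 37 °C. MIC was the lowest concentration with no visible turbidity, confirmed by absorbance at 590 nm.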

Series [11] relates to Pseudomonas aeruginosa. As to the kind of experiment: Synergistic antibacterial activity against MDR/XDR Pseudomonas aeruginosa isolate PA262-101856 harboring GyrA T83I mutant assessed as fractional inhibitory concentration index in presence of rifampicin incubated for 18 hrs by broth microdilution method. Format: functional. In short, it runs like this:
as §2

Series [12] has as its system Pseudomonas aeruginosa. As to the kind of experiment: Synergistic antibacterial activity against MDR/XDR Pseudomonas aeruginosa isolate PA259-96918 harboring GyrAT83I mutant assessed as fractional inhibitory concentration index in presence of minocycline incubated for 18 hrs by broth microdilution method. Format: functional. In short, it runs like this:
as §2

Series [13] deals with Pseudomonas aeruginosa. Briefly: Antimicrobial activity against MDR/XDR Pseudomonas aeruginosa isolate PA264-104354 harboring GyrA Thr83Ile mutant incubated for 18 hrs by broth microdilution method. It is filed as functional. Conditions: isolate PA264-104354, 18 h. In short, it runs like this: as §1
Series [14] deals with Klebsiella pneumoniae. Briefly: Antimicrobial activity against Klebsiella pneumoniae 116381 incubated for 18 hrs by broth dilution method. Conditions: Klebsiella pneumoniae, 116381, 18 h. It is filed as functional. In short, it runs like this:
as §4

In series [15] the test system is Pseudomonas aeruginosa. Briefly: Synergistic antibacterial activity against MDR/XDR Pseudomonas aeruginosa isolate 101885 harboring GyrA T83I mutant assessed as fractional inhibitory concentration index in presence of ciprofloxacin incubated for 18 hrs by broth microdilution method. Format: functional. In short, it runs like this:
as §2

Series [16] relates to Pseudomonas aeruginosa. Briefly: Synergistic antibacterial activity against MDR/XDR Pseudomonas aeruginosa isolate PA262-101856 harboring GyrA T83I mutant assessed as fractional inhibitory concentration index in presence of minocycline incubated for 18 hrs by broth microdilution method. Format: functional. In short, it runs like this: as §2
Series [17] concerns Pseudomonas aeruginosa. Briefly: Synergistic antibacterial activity against MDR/XDR Pseudomonas aeruginosa isolate PA259-96918 harboring GyrA T83I mutant assessed as fractional inhibitory concentration index in presence of ciprofloxacin incubated for 18 hrs by broth microdilution method. It is filed as functional. In short, it runs like this:
as §2

In series [18] the test system is Pseudomonas aeruginosa. As to the kind of experiment: Synergistic antibacterial activity against wild type Pseudomonas aeruginosa PAO1 assessed as fractional inhibitory concentration index in presence of moxifloxacin incubated for 18 hrs by broth microdilution method. It is filed as functional. In short, it runs like this: as §2
In series [19] the test system is Pseudomonas aeruginosa. Briefly: Antimicrobial activity against MDR/XDR Pseudomonas aeruginosa isolate 101243 devoid of GyrA Thr83Ile mutant incubated for 18 hrs by broth microdilution method. It is filed as functional. Conditions: isolate 101243, 18 h. In short, it runs like this: as §1
The test system of series [20] is Pseudomonas aeruginosa. As to the kind of experiment: Antimicrobial activity against MDR/XDR Pseudomonas aeruginosa isolate 101885 harboring GyrA Thr83Ile mutant incubated for 18 hrs by broth microdilution method. Format: functional. Conditions: isolate 101885, 18 h. In short, it runs like this: as §1
The subject of the next series is HepG2. As to the kind of experiment: Cytotoxicity against human HepG2 cells at 50 uM incubated for 48 hrs in presence of 50 uM rifampicin by PrestoBlue dye based fluorescence assay. It is filed as cell-based. Conditions: hepg2, 48 h.
Series [21] deals with Pseudomonas aeruginosa. As to the kind of experiment: Antimicrobial activity against MDR/XDR Pseudomonas aeruginosa isolate PA259-96918 harboring GyrA Thr83Ile mutant incubated for 18 hrs by broth microdilution method. Format: functional. Conditions: isolate PA259-96918, 18 h. In short, it runs like this:
as §1

Series [22] relates to Pseudomonas aeruginosa. As to the kind of experiment: Synergistic antibacterial activity against MDR/XDR Pseudomonas aeruginosa isolate 100036 harboring GyrA T83I mutant assessed as fractional inhibitory concentration index in presence of ciprofloxacin incubated for 18 hrs by broth microdilution method. It is filed as functional. In short, it runs like this: as §2
Series [23] has as its system Pseudomonas aeruginosa. Briefly: Synergistic antibacterial activity against MDR/XDR Pseudomonas aeruginosa isolate PA260-97103 harboring GyrA T83I mutant assessed as fractional inhibitory concentration index in presence of minocycline incubated for 18 hrs by broth microdilution method. Format: functional. In short, it runs like this:
as §2

Series [24] in a line: Retention time of the compound by HPLC analysis. It is filed as physicochemical.
The subject of series [25] is Pseudomonas aeruginosa. Briefly: Synergistic antibacterial activity against MDR/XDR Pseudomonas aeruginosa isolate PA264-104354 harboring GyrA T83I mutant assessed as fractional inhibitory concentration index in presence of minocycline incubated for 18 hrs by broth microdilution method. Format: functional. In short, it runs like this: as §2
Series [26] concerns Pseudomonas aeruginosa. Briefly: Synergistic antibacterial activity against MDR/XDR Pseudomonas aeruginosa isolate PA264-104354 harboring T83I mutant assessed as fractional inhibitory concentration index in presence of rifampicin incubated for 18 hrs by broth microdilution method. Format: functional. In short, it runs like this: as §2

Where only a bound is given, the exact number is not on record here.

`COc1c(N2C[C@@H]3CCCN(CCCCCCCCCCCCO[C@@H]4[C@@H](O)[C@H](N)C[C@H](N)[C@H]4O[C@H]4O[C@H](CN)[C@@H](O)C[C@H]4N)[C@@H]3C2)c(F)cc2c(=O)c(C(=O)O)cn(C3CC3)c12.Cl.Cl.Cl.Cl.Cl`: the MIC with Pseudomonas aeruginosa [1] was 32 µg/mL; against Enterobacter cloacae [10], 32 µg/mL; with Pseudomonas aeruginosa [13], 256 µg/mL; in the series with Klebsiella pneumoniae [14], above 256 µg/mL; in the series on Pseudomonas aeruginosa [19] it was 64 µg/mL; in the series with Pseudomonas aeruginosa [20], 128 µg/mL. For the same molecule, the MIC in the series on Pseudomonas aeruginosa [21] is above 256 µg/mL. Moreover, the “fractional inhibitory concentration index (FICI)” value in the series on Pseudomonas aeruginosa [2] was 0.06 - 0.07; in the series with Enterobacter cloacae [3], 0.19; with Pseudomonas aeruginosa [4] it was 0.004 - 0.01; with Pseudomonas aeruginosa [5] it was 0.07; in the series on Klebsiella pneumoniae [6], 0.063 - 78; in the series on Pseudomonas aeruginosa [7], 0.07. Moreover, the “fractional inhibitory concentration index (FICI)” value is given as 0.002 - 0.006 in the series with Klebsiella pneumoniae [8]; 0.38 with Pseudomonas aeruginosa [9]; 0.008 - 0.02 with Pseudomonas aeruginosa [11]; 0.03 - 0.04 in the series with Pseudomonas aeruginosa [12]; above 1 with Pseudomonas aeruginosa [15]; 0.03 - 0.05 in the series with Pseudomonas aeruginosa [16]. Also, the “fractional inhibitory concentration index (FICI)” value in the series on Pseudomonas aeruginosa [17] is reported as 0.25 - 0.27; with Pseudomonas aeruginosa [18], 0.25; with Pseudomonas aeruginosa [22] it was 0.56; with Pseudomonas aeruginosa [23], 0.09; in the series on Pseudomonas aeruginosa [25], 0.05; in the series with Pseudomonas aeruginosa [26], 0.02. Also, the Activity result in the series on HEK293 and with HepG2 was “Non-Toxic” throughout. This molecule yielded a Retention_time in [24] of 14.585 min.
As for `Cl.Cl.Cl.Cl.Cl.Cl.NC[C@H]1O[C@H](O[C@H]2[C@H](OCCCCCCCCCCN3CCN(Cc4cccc5ccccc45)CC3)[C@@H](O)[C@H](N)C[C@@H]2N)[C@H](N)C[C@@H]1O`, the MIC in the series on Pseudomonas aeruginosa [1] was 256 µg/mL; against Pseudomonas aeruginosa [19], 512 µg/mL; in the series with Pseudomonas aeruginosa [20], 512 µg/mL; against Pseudomonas aeruginosa [21], above 512 µg/mL. Besides, the “fractional inhibitory concentration index (FICI)” value in the series on Pseudomonas aeruginosa [2] is reported as 0.016 - 0.023; in the series on Pseudomonas aeruginosa [4], 0.004 - 0.006; in the series with Pseudomonas aeruginosa [5], 0.02; with Pseudomonas aeruginosa [7], 0.04; in the series on Pseudomonas aeruginosa [9], 0.09; in the series on Pseudomonas aeruginosa [11], 0.02. Moreover, the “fractional inhibitory concentration index (FICI)” value in the series on Pseudomonas aeruginosa [12] was 0.016 - 0.031; in the series with Pseudomonas aeruginosa [15], 0.13; in the series with Pseudomonas aeruginosa [16], 0.04; in the series with Pseudomonas aeruginosa [17], 0.063 - 0.078; in the series with Pseudomonas aeruginosa [18], 0.05; with Pseudomonas aeruginosa [22], 0.125 - 0.133. Besides, in the series on Pseudomonas aeruginosa [23], the “fractional inhibitory concentration index (FICI)” value was determined as 0.09. This molecule also registered a Retention_time in series [24] of 12.917 min.
Regarding `Cl.Cl.Cl.Cl.Cl.NC[C@H]1O[C@H](O[C@H]2[C@H](OCCCCCCCCCCCCN3CCN(c4cc5c(cc4F)c(=O)c(C(=O)O)cn5C4CC4)CC3)[C@@H](O)[C@H](N)C[C@@H]2N)[C@H](N)C[C@@H]1O`, the minimum inhibitory concentration (MIC) against Pseudomonas aeruginosa [1] was 64 µg/mL; against Enterobacter cloacae [10], 32 µg/mL; against Pseudomonas aeruginosa [13], 128 µg/mL; against Klebsiella pneumoniae [14] it was above 128 µg/mL; against Pseudomonas aeruginosa [21] it was above 128 µg/mL. Moreover, the “fractional inhibitory concentration index (FICI)” value is recorded as 0.125 with Enterobacter cloacae [3]; 0.008 - 0.016 with Pseudomonas aeruginosa [4]; 0.047 in the series with Pseudomonas aeruginosa [5]; 0.063 - 0.07 in the series on Klebsiella pneumoniae [6]; “<=0.039” in the series with Klebsiella pneumoniae [8]; 0.047 in the series with Pseudomonas aeruginosa [9]. Also, the “fractional inhibitory concentration index (FICI)” value in the series on Pseudomonas aeruginosa [12] is recorded as 0.031 - 0.063; in the series with Pseudomonas aeruginosa [25], 0.039; in the series on Pseudomonas aeruginosa [26] it was 0.039. Besides, the Activity entry with HEK293 and in the series on HepG2 was “Non-Toxic” throughout. Besides, the Retention_time in series [24] is 14.945 min.

(Values after ChEMBL document CHEMBL4354800, “Amphiphilic nebramine-based hybrids Rescue legacy antibiotics from intrinsic resistance in multidrug-resistant Gram-negative bacilli” (Eur J Med Chem, 2019).)
